Screening data (PubChem BioAssay)
An excerpt weighted towards active compounds, which were near 0.89% of everything screened.
V-ATPase pHluor = alters yeast V-ATPase proton transport; S. cerevisiae, pHLuorin cytosolic pH fluorescence; response, % at 10 µM; hit rate 0.37% among 350,000; AID 504577; in the data active = response mostly above about 7.3%, no sharp cut-off; inactive = mostly below about 5.4%; note: actives read high
NTR1 agonist = NTR1 (human) agonism; P30989; NTR1-U2OS beta-arrestin-GFP spot imaging, agonist mode; activation, % at 20 µM; hit rate 0.17% among 330,000;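 active = activation at or above 40% of the spot to cytoplasm intensity ratio, with at least 20 cells analyzed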;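 note: 0% = DMSO without peptide and 100% = 100 nM NTR1 peptide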
Target sequence (P30989 whole entry, looked up): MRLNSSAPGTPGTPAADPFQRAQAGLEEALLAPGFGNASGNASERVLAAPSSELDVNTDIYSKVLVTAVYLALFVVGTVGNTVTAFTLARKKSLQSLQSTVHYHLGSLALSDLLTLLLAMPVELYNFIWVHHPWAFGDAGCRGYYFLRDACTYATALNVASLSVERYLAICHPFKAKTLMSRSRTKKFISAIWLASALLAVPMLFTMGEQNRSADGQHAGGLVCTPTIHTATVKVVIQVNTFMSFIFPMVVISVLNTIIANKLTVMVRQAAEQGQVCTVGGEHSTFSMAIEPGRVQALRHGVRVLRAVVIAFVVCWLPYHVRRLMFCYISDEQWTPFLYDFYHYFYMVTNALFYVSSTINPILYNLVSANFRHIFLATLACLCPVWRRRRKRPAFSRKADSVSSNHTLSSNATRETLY
beta cell repl = induces beta-cell replication in MIN6 cells; MIN6 cells proliferation, ATPlite luminescence, 48 h; cells starved in 0.2% serum; 100% = growth in 10% serum; proliferation, % at 10 µM; hit rate 0.29% among 330,000; AID 2380;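 active = compounds whose signal lies at least 3.5 SD above the mean of all wells on their plate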;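 note: 0% = DMSO-treated cells in low-serum medium and 100% = 10% serum control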
T cell HTS = T cell immune modulation candidate | response (vesicle binding), % at 7 µM | 2C CD8+ T cell-vesicle binding, flow cytometry; stronger effect = lower value | hit rate 0.068% among 330,000 | AID 2052;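 active = response, share of CD8 T cells binding vesicles, and their 90th percentile fluorescence all below set limits, cut at about 80% in these data, passing the limit was not always enough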;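 note: values below 100% mean blocked vesicle binding to the CD8+ T cells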
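incubation = binding step 1.5 h, 37 °C, antibody labelling 20 min, ice | test system = 2C mouse CD8+ T cells | read-out basis = percent CD8+ FL2 mean versus row control | controls = Peptide-free naked vesicles (low) and QL9 vesicles with 0.7% DMSO vehicle (high) | detection = flow cytometry of vesicle-bound cells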
Arr AP2 block = inhibitors of human beta-arrestin and AP2 interaction; inhibition, % at 10 µM; FITC-arrestin peptide / GST-AP2 beads, flow cytometry; AP2 beta2 appendage carries R879A mutation; hit rate 0.31% among 340,000;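 active = inhibition above a set limit, near 3 SD of compounds lacking own fluorescence, cut at about 54% in these data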;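 note: plate controls were DMSO wells for no effect and 5 µM unlabelled arrestin peptide for full effect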
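Test system: GST-tagged AP2 beta2-adaptin appendage (R879A) on 4 µm glutathione beads; also added: fluorescein-tagged arrestin peptide at 50 nM final; timing: 12 min plus 1 h, RT; signal: flow cytometry, FL1 (488/535 nm); read-out: percent drop in bead-associated FITC signal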
Xi reactivation = activators of X-chromosome reactivation in mouse fibroblasts; XiGFP mouse fibroblasts, % GFP-positive cells imaging, 3 d; cells co-treated with 5-aza-dC sensitizer; scaled so ellipticine positive control = 100%; activation, % at 7.58 µM; hit rate 0.055% among 360,000; AID 743238;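 active = mean normalized replicate activation at least 10% and every replicate at or above 10%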;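 note: 0% = median of on-plate neutral control wells and 100% = ellipticine 6 µM median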
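System: 68-5-11 XiGFP fibroblast line; Timing: 3 days compound exposure; Compound dosing: one concentration, pinned; Benchmarks: positive control ellipticine, 6 µM final; Buffer or medium: DMEM containing 5-aza-dC.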
NTR1 ag conf = NTR1 (human) agonism, confirmed; NTR1-U2OS beta-arrestin-GFP translocation imaging; shares compounds with NTR1 agonist; hit rate 38% among 480; AID 504550; activation, % at 20 µM;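 active = mean activation at 20 µM of at least 40%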;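 note: 0% = DMSO without peptide and 100% = 100 nM NTR1 peptide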
* hit, by the source's call; / = no result shown.

SMILES | V-ATPase pHluor | NTR1 agonist | beta cell repl | T cell HTS | Arr AP2 block | Xi reactivation | NTR1 ag conf
CC(C)C[C@@H](CO)N(Cc1ccccc1)S(=O)(=O)N(Cc1ccccc1)[C@@H](CO)CC(C)C | -1 | 47* | -7 | 954 | 0 | / | 21
CC(=O)N1CC2(C1)[C@@H](c1ccc(-c3cccc(F)c3)cc1)[C@@H](CO)N2CC1CCOCC1 | / | / | / | / | / | 0 | /
CC1(c2ccccc2)CC(C)(C)n2c(O)c(C3=NC(=S)NC3=O)c3cccc1c32 (centres undefined) | -1 | 42* | -6 | 618 | -4 | 0 | 27
Cc1c(-c2ccc(Cl)cc2)[n+](=O)c2c(n1[O-])CCCC2 | 4 | 0 | -1 | 301 | 1 | 0 | /
COc1ccc(C2CC(c3ccccc3)=NN2c2ccc(C(N)=O)cc2)cc1 (centres undefined) | -3 | 41* | -4 | 274 | -6 | 0 | 20
CO[C@H]1CN(C)C(=O)c2ccc(NC(=O)c3cnccn3)cc2OC[C@@H](C)NC[C@@H]1C | / | / | / | / | / | 0 | /
O=C(Nc1cccnc1)C1CC(c2ccc(Cl)c(Cl)c2)=NO1 (centres undefined) | 3 | 1 | -3 | 411 | 6 | / | /
CCOc1ccc(NS(=O)(=O)c2cc(OC)ccc2OC)cc1 | 2 | -1 | 1 | 165 | 38 | / | /
O=C(Nc1ccccc1)Nc1cccc(C(F)(F)F)c1 | 0 | 1 | -5 | 409 | 16 | 1 | /
CCOc1cccc(/C=C/c2ccc3cccc(O)c3n2)c1OC | 0 | 79* | -6 | / | 4 | 2 | 6
O=C(Nc1ccc(N2CCN(C(=O)c3ccco3)CC2)c(Cl)c1)c1cc2ccccc2o1 | 2 | 42* | -6 | 350 | 10 | / | 63*
C[C@H]1CN([C@@H](C)CO)C(=O)c2cccc(NC(=O)c3ccncc3)c2O[C@H]1CN(C)C(=O)Nc1cccc2ccccc12 | / | / | / | / | / | 0 | /
COc1ccc(Nc2nc3ccccc3n3nnnc23)cc1 | -1 | 9 | 6 | 237 | 13 | / | /
COc1cc2c(cc1OC)CN(C(=S)Nc1ccccc1)CC2 | 0 | 1 | -1 | 308 | -5 | / | /
COc1ccc(NC(=O)/C(=C\c2ccco2)NC(=O)c2ccco2)cc1 | -4 | 4 | 0 | 413 | 21 | 0 | /
CCOC(=O)c1ccc(NC(=O)c2ccc(C)c(S(=O)(=O)N3CCOCC3)c2)cc1 | -1 | 52* | -2 | 250 | -7 | / | 70*
CCOC(=O)c1cc(-c2ccccc2)sc1NC(=O)C(C)Sc1nnc(N)s1 (centres undefined) | -1 | 44* | -6 | 334 | 24 | 0 | 25
O=C(/C=C\c1ccccc1)NCC(=O)N/N=C/c1ccc(O)cc1O | 12* | 66* | -2 | 359 | 3 | / | 55*
C[C@H](CO)N1C[C@H](C)[C@@H](CN(C)C(=O)Nc2ccc(C(F)(F)F)cc2)Oc2ccc(NS(=O)(=O)c3ccc(F)cc3)cc2CC1=O | / | / | / | / | / | -1 | /
COc1ccccc1S(=O)(=O)N[C@H]1CC[C@H](CCn2cc(C3CC3)nn2)O[C@H]1CO | / | / | / | / | / | 0 | /
O=C(NC(=S)Nc1nc2c(s1)CSc1ccccc1-2)c1ccccc1 | -3 | 62* | -5 | 317 | 24 | / | 1
c1ccc(N2CCCCC2)c(Nc2nc3ccccc3n3cnnc23)c1 | 1 | 40* | -3 | 184 | -16 | -1 | 33
NC(=S)Nc1nccc(-c2cccs2)n1 | 7 | -2 | 0 | 681 | 9 | 0 | /
CO[C@@H]1CN(C)C(=O)c2cc(NS(=O)(=O)c3cccc(C)c3)ccc2OC[C@@H](C)NC[C@H]1C | / | / | / | / | / | 0 | /
C[C@H](NC(=O)c1[nH]cnc1C(=O)Nc1ccc(Cl)cc1)C(=O)OC(C)(C)C | 3 | 41* | -9 | 358 | 2 | / | 29
